Format in all cases: cell-based
The nature of series [1]: Toxicity in human MCF10A cells with UVSSA knockdown assessed as increase in MYC ON/MYC OFF survival ratio at 100 ng/ml administered every 48 to 72 hrs over 14 days by FBCS assay. The note with it: mcf10, 336 h, time 14 day.
In series [2] the test system is MCF10. The series is described as follows: Inhibition of RNA polymerase 2 in human MCF10A cells with UVSSA knockdown assessed as transiently alleviation of synthetic sickness phenotype at 100 ng/ml administered every 48 to 72 hrs over 14 days by FBCS assay. The note with it: time 14.0 day.
The subject of series [3] is MCF10. Nature of the series: Inhibition of RNA polymerase 2 in human MCF10A cells with UVSSA knockdown assessed as increase in MYC ON/MYC OFF survival ratio at 100 ng/ml administered every 48 to 72 hrs over 14 days by FBCS assay. The note with it: time 14.0 day.
The target of series [4] is Ubiquitin carboxyl-terminal hydrolase 7 (Homo sapiens) (UniProt Q93009). The series is described as follows: Inhibition of USP7 in human MCF10A-MYC-ER cells assessed as increase in sensitization of MYC expressing cells up to 4 uM by MTT assay relative to control. The note with it: MCF10.
Series [5] has the same target. Nature of the series: Inhibition of USP7 in human MCF10A-MYC-ER cells assessed as increase in sensitization of MYC expressing cells up to 4 uM by Clonogenic assays relative to control. The note with it: MCF10. The gist of the method:
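Clonogenic assay: MCF10A-MYC-ER cells plated at 500 per 100-mm dish with 200 nM 4OHT or vehicle. Next day, P5091 at 0–4 µM for 24 h, then medium with 4OHT or vehicle for 10 d at 37°C. Colonies methanol-fixed, crystal violet-stained and counted; percentage survival from colony number; unpaired t test, n = 4.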

The test system of series [6] is MCF10. The series is described as follows: Inhibition of DNA replicative polymerase in human MCF10A cells with UVSSA knockdown assessed as transiently alleviation of synthetic sickness phenotype at 50 ng/ml administered every 48 to 72 hrs over 26 days by FBCS assay. Particulars: time 26.0 day. Summed up:
(§1)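 FBCS: 250,000 shUVSSA-4 or shCONTROL MCF10A-MYC-ER cells coplated with 250,000 shRNA-free cells. Given 1 µg/ml doxycycline, 200 nM 4OHT or ethanol vehicle, and aphidicolin (top dose 50 ng/ml) or vehicle every 48–72 h for 26 d. Fluorescent fraction measured by flow cytometry at each passage; MYC ON/MYC OFF ratio calculated; n = 3.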

Series [7] deals with MCF10. Nature of the series: Inhibition of DNA replicative polymerase in human MCF10A cells with UVSSA knockdown assessed as increase in MYC ON/MYC OFF survival ratio at 50 ng/ml administered every 48 to 72 hrs over 26 days by FBCS assay. Particulars: time 26.0 day. Summed up:
as §1

In series [8] the test system is DNA. Nature of the series: Induction of DNA double strand breaks in human MCF10A cells assessed as significant accumulation of P-CHK1(S345) or P-RPA (S4/S8) by Western blot analysis. The note with it: MCF10. The gist of the method:
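Immunoblot of whole-cell lysates (RIPA buffer with protease/phosphatase inhibitors, sonicated, cleared at 4°C) from MCF10A-MYC-ER shRNA lines given 200 nM 4OHT or vehicle plus 1 µg/ml doxycycline every 3 d and harvested at day 9. β-Actin is the loading control and NCS-treated cells the DSB positive control. Signal detected by ECL on film.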
A general note: In western blotting, separated proteins are transferred to a membrane and probed.

Molecules are shown by their SMILES. Calls of active or inactive are those of the source. The rule behind the calls is not given here.

Sequence of Ubiquitin carboxyl-terminal hydrolase 7 (Homo sapiens) (Q93009 whole entry, looked up): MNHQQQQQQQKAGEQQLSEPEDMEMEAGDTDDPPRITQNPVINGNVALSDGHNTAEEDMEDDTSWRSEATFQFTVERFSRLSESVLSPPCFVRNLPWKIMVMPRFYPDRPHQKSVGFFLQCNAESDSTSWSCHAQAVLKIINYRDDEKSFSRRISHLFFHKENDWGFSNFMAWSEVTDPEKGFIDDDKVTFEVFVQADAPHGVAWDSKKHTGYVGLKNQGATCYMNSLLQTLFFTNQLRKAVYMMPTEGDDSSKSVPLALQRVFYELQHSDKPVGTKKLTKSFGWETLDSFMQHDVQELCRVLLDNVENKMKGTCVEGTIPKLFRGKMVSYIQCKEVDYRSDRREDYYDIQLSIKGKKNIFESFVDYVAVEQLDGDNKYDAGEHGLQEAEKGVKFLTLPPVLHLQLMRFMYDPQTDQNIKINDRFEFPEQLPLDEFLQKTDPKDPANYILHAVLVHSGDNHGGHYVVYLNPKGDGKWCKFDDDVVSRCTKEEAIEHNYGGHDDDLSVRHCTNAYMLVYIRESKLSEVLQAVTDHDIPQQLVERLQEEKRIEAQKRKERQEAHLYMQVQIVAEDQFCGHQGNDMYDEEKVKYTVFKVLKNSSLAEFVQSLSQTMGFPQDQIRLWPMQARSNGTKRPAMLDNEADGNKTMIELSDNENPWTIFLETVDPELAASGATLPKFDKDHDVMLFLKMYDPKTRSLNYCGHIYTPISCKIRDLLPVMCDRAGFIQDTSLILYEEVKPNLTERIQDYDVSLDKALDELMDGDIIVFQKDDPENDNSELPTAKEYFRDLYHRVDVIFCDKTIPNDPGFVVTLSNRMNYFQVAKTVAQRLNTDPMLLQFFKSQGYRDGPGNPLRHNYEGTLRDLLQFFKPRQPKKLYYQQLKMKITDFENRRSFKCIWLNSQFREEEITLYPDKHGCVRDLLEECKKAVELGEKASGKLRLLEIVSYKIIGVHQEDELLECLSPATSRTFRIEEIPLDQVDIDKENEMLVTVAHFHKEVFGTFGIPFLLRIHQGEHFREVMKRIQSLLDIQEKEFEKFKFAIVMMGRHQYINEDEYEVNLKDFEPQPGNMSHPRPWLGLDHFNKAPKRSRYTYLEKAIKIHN

Regarding `CC[C@H](C)[C@@H]1NC(=O)CNC(=O)[C@@H]2Cc3c([nH]c4cc(O)ccc34)[S@+]([O-])C[C@H](NC(=O)CNC1=O)C(=O)N[C@@H](CC(N)=O)C(=O)N1C[C@H](O)C[C@H]1C(=O)N[C@@H]([C@@H](C)[C@@H](O)CO)C(=O)N2`, in series [1], the Activity entry was “Toxic”. Also, the inhibition result in series [2] and in series [3] was “Active” throughout.

With `CC(=O)c1cc([N+](=O)[O-])c(Sc2cccc(Cl)c2Cl)s1`, the fold change (FC) in series [4] amounted to 3. Further, the inhibition entry in series [5] is “Active”.

Regarding `C[C@@]1(CO)[C@H](O)CC[C@@]2(C)[C@H]1CC[C@H]1C[C@@H]3C[C@@]12CC[C@]3(O)CO`, the inhibition result in series [6] and in series [7] was “inactive” each time.

Consider `CN[C@H]1[C@@H](O[C@@H]2C3CC#C[C@H]4O[C@@]4(C4COC(=O)O4)C#CC3=C[C@H]2OC(=O)c2c(O)ccc3c(C)cc(OC)cc23)O[C@H](C)[C@H](O)[C@@H]1O` (stereo partly drawn), for which the outcome in series [8] was Active.

The values above are taken from ChEMBL document CHEMBL5712095, “The UVSSA complex alleviates MYC-driven transcription stress” (J Cell Biol, 2021).
